The series has as its system MS2 coat protein. Description: apparent Kd, MS2 coat protein; higher = weaker binding; RNA-MaP array; FMN 200 µM where present. In short, it runs like this: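 In 100 mM Tris-HCl pH 7.5, 80 mM KCl, 4 mM MgCl2, BSA, DTT, yeast tRNA and Tween-20, SNAP-549-labelled MS2 coat protein was titrated from 0.7 or 1.5 nM, doubling to 3 µM, over designs transcribed by stalled E. coli RNA polymerase on Illumina sequencing-chip clusters. This was done first without ligand, then with ligand held constant. After green signal was normalised to red-channel RNA signal and control-cluster median Fmax, the apparent Kd was taken as the median of filtered per-cluster binding-curve fits.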

Where [1] appears, read: designed as: OFF switch for flavin mononucleotide, no ligand.
Where [2] appears, read: ligand present: flavin mononucleotide, designed as: OFF switch for flavin mononucleotide.
The mark [3] stands for this setting: designed as: ON switch for flavin mononucleotide, no ligand.
[4] abbreviates: ligand present: flavin mononucleotide, designed as: ON switch for flavin mononucleotide.

For “AUUAUGCAGCAGGAUAUCGAUCCGCAGUAUGAUCGAGAAGGGCUGACAUGAGGAUCACCCAUGUGCGUCCUAGG”, the apparent Kd – broadly, a dissociation constant that holds for the conditions of the assay – under setting [1] turned out to be 43.6 nM and the “apparent Kd” value under setting [2] stood at 155 nM.
On to “UUGGACGUCGUAGGAUAUGUAGGAUAUUACUACAUGAGGAUCACCCAUGUUGACAUGGAAGAAGGACAGAAGGACGAUGUCCAU”, for which the “apparent Kd” value is 638 nM under setting [3] and 6.52 nM under setting [4].
“GCCUUAUCCGUCAGGAUAUACAUUUUUUUGUUGUUGUAGAAGGGACAUGAGGAUCACCCAUGUACAUUACAUUG”: the “apparent Kd” value reads like this: under setting [1], 21.5 nM; under setting [2], 25.1 nM.
As to “CAGGAGAACACAGGAUAUCCGUAAAACAUGAGGAUCACCCAUGUUUGUGGCCCGCCAGGGCUGACGGAGAAGGGUGACUCGCAC”, the “apparent Kd” value by setting is: under setting [3], 6.69 nM; under setting [4], 5.61 nM.
“AAGGGUUGUGAGGAUAUGGCUUACCAAUUGGUACCAGAAGGCGCUACAUGAGGAUCACCCAUGUGGGUCGUCCC”: the “apparent Kd” value worked out at 51.8 nM under setting [1] and 82.9 nM under setting [2].
For “ACUAGAUGAGGAUAUGCAUGUUUUCAUGUUCUUCUAGAUUAACAUGAGGAUCACCCAUGUAGAAGGCGUCUUUU” the same measures were 21.4 nM and 32 nM.
The like results for “UGUCGGAGCAGAGGAUAUUACAUGAGGAUCACCCAUGUAUGAACCAACAGCUGGAAACAGCAAUGUAAGAAGGCUGCUCCGACA” were, in that order, 10.4 nM and 131 nM.
The like results for “UGUGACAUGAGGAUCACCCAUGUAGAGGAUAUAGAGAUGAUGUUAGAGAAGAAUGUGUAGUAAGACUAGAAGGCUAUGUGUGUA” were, in that order, 32.8 nM and 28.2 nM.
As to “UUGGACGUCGUAGGAUAUGUAGGAUAUUCCUACAUGAGGAUCACCCAUGUUGACAUGGAAGAAGGUCAGAAGGACGAUGUCCAU”, the “apparent Kd” value runs as follows: under setting [3], 344 nM; under setting [4], 559 nM.
Consider “GUAGAGUCAGGAUAUACGAGAUCGAAAGAUCGGCGGUCUGUACAUGAGGAUCACCCAUGUAGAAGGGACUCUAC”, for which the “apparent Kd” value amounted to 16.4 nM under setting [1] and 94.4 nM under setting [2].
In the case of “AAGAAGUUAGGAUAUGCUGCUCGUCACAAAAGUGAUGAGUAGCAGAAGGAACAUGAGGAUCACCCAUGUAAAGA”, the “apparent Kd” value reads like this: under setting [1], 32.3 nM; under setting [2], 22.9 nM.
With “UUACUUGUGCAGAAGGGCAUUGAAUUAGGUUUUUAGGUUGAUCAGAAAUGCAGGAUAUGUUAAACAUGAGGAUCACCCAUGUAC”, the “apparent Kd” value runs as follows: under setting [3], 66.9 nM; under setting [4], 13.9 nM.
The like results for “UUGGACGUCGUAGGAUAGGUAGGAUAUUCCUACAUGAGGAUCACCCAUGUUGACAUGGAAGAAGGACAGAAGGACGAUGUCCAU” were, in that order, 142 nM and 5.7 nM.
With “UACUGACAUGAGGAUCACCCAUGUGAGGAUAUUCUCCUGCUAAAUUAAUGGUGGGUGUGAAGAAGGCACAAGGA”, the “apparent Kd” value turned out to be 37.3 nM under setting [1] and 120 nM under setting [2].
In the case of “AUCCAGGUAACAUGAGGAUCACCCAUGUUCCUUCGCUCUGGCGAGGAUAUGAAGGGAUUGUCCCAUCAGAAGGCGCAUGGGUGC”, the “apparent Kd” value was 46.7 nM under setting [3] and 57.5 nM under setting [4].
Turning to “UUACUUGUGCAGAAGGGCAUUGAUUUAGGUUUUUAGGUUGAUCAGAUAUGCAGGAUAUGCUAUACAUGAGGAUCACCCAUGUUC”, the “apparent Kd” value runs as follows: under setting [3], 112 nM; under setting [4], 8.99 nM.
Turning to “CGCAAUAUACAGAAGGAGUUAUUGAGAGGUUUACUAGGAUAUGUUCACAUGAGGAUCACCCAUGUCAUAUGGUUUUUUAUUGCG”, the “apparent Kd” value came to 13.6 nM under setting [1] and 11.4 nM under setting [2].
The like results for “CUUCUGUGAGGAUAUUGACCAGUAGCUGACCUAGUACUGGAUGAGAAGGCACAUGAGGAUCACCCAUGUGGCAC” were, in that order, 19.5 nM and 104 nM.
For “UAAUAAUAGCAAGGAUAUAGUUAUUAUAAUAUACUAGAAGGUGCACAUGAGGAUCACCCAUGUUUUAUAAUUUGUAAUUUAAAU” the same measures were 29 nM and 22.4 nM.
For “UUGAAAUUGUAAGGAUAUACUCUGUGAUGAAGAGUAGAAGGUACUUACAUGAGGAUCACCCAUGUUUAACGAGAUACUAAUCGU”, the “apparent Kd” value under setting [3] was 32 nM and the “apparent Kd” value under setting [4] was 16.6 nM.
The like results for “GGGUGAUCCUUAGGAUAUCCCGCGCCAAAGUGCGUUUAUACUACAUGAGGAUCACCCAUGUAACGGGAGAAGGGAGGAAGCCCG” were, in that order, 11 nM and 4.31 nM.
On to “ACUGGUCGAGGAUAUGCAUUCGUGCUUCGGCACGUAAGGUCACAUGAGGAUCACCCAUGUAGAAGGCGACCAGU”, for which the “apparent Kd” value is, setting by setting: under setting [1], 18.2 nM; under setting [2], 36.9 nM.
For “CCGGCCGCCGUGAGGAUAUGCCCGCGCGCCCGCGGGCAGAAGGCACAUGAGGAUCACCCAUGUCCUGCGGUCCC” the same measures were 20.1 nM and 119 nM.
For “AAUAACAGAGGAUAUGCAAAAAUAAGCGGAAACGCAAGAAAACAUGAGGAUCACCCAUGUAGAAGGCUGGAUAA” the same measures were 23.6 nM and 17.6 nM.
Take “GUAGCAUAGGGAGGAUAUUCAUAUAAUAAAUAAACAUGAGGAUCACCCAUGUGGCGAAAGCCUUGGGAGAAGGCCCAAUGCUAC”: the “apparent Kd” value reads like this: under setting [3], 866 nM; under setting [4], 36.2 nM.
For “GAGAUGUGAGGAUAUCUAGACCGCGGAAGAGCCGCAGUCCGAGAGAAGGCACAUGAGGAUCACCCAUGUGAUGA”, the “apparent Kd” value runs as follows: under setting [1], 33.4 nM; under setting [2], 61.2 nM.
For “CAGCGAUAGCUGAACAAUCUAUCACAGGAUAUUCAUGAAACAUGAGGAUCACCCAUGUGAAAUUGGGAGAAGGGUGAUAGAUUG”, the “apparent Kd” value reads like this: under setting [3], 12.7 nM; under setting [4], 5.36 nM.
As to “GACAUUGACAAGAAGGCAAACAUGAGGAUCACCCAUGUUCUGCAUGUAUAUUGAGGAUAUUGCCAAUGUAUGUGGAUCACCCAA”, the “apparent Kd” value runs as follows: under setting [1], 6.25 nM; under setting [2], 15.2 nM.
Regarding “GGAUCGAGUGUGAGGAUAUGCUGGUCCUUGGAUCAGCAGAAGGCACAUGAGGAUCACCCAUGUGAAGACGGUCC”, the “apparent Kd” value runs as follows: under setting [1], 32.3 nM; under setting [2], 201 nM.
For “AGAGUGAUUACCUCGGUCCCACAUGAGGAUCACCCAUGUAACAAGGAUAUCGCUCCAAAUGGAAGUGAGAAGGUGUCUCAUGUC” the same measures were 27.8 nM and 42.2 nM.
For “AAGGUAUACUGAGGAUAUCCGUGGGUAUAUGGGUCUAGGAACAUGAGGAUCACCCAUGUUCCCUAGGAGAAGGCAGGACAUUAA” the same measures were 25 nM and 33.6 nM.
Turning to “AGCGUACAUGUUAGGAUAUGCUGUAGGAAUACUCAGCAGAAGGAACAUGAGGAUCACCCAUGUUUGUCCGUUCU”, the “apparent Kd” value is, setting by setting: under setting [1], 14.5 nM; under setting [2], 23.9 nM.
As for “AAAAAACAUGAGGAUCACCCAUGUAAAAAAAUCACAGGAUAUAAGGUCGCGAAAGCGACCUUAGAAGGGUGAUCCU”, the “apparent Kd” value is, setting by setting: under setting [3], 20.1 nM; under setting [4], 20.1 nM.
For “CGCACUGAUAGAGGAUAUGUUUUACAUGAGGAUCACCCAUGUGUACAAGGAUCAAUAUAUUAGUAACAGAAGGCUAUUUGUGCG”, the “apparent Kd” value turned out to be 21.7 nM under setting [1] and 19.1 nM under setting [2].
Take “AAAAUCAAUGCAGGAUAUACAUGAGGAUCACCCAUGUAGGUUGACCCUAAUACGGGCGAUUUGCAGUAGAAGGGCAAGAAGAAA”: the “apparent Kd” value is, setting by setting: under setting [1], 50.7 nM; under setting [2], 63.4 nM.
On to “UGGUACUAGGCAGGAUAUGGGAAGAUACAUGAGGAUCACCCAUGUUUAAGAAUGCCGAGAGGCAACUAGAAGGCCCUAGUACCU”, for which the “apparent Kd” value is, setting by setting: under setting [3], 719 nM; under setting [4], 620 nM.
For “UGGAUGGUAUGAGGAUAUGCGCGUGAAACGCGCGCAGAAGGCAUGUCAAUAGACAUGAGGAUCACCCAUGUACUAUCCAUCCAA” the same measures were 114 nM and 9.65 nM.
As to “CAUUCCCGUCGAGGAUAUAUUAUAUGACAACAAACACAUACAUGAGGAUCACCCAUGUCCCAUGUAUAGAAGGCGACCUGCGUC”, the “apparent Kd” value under setting [3] turned out to be 46.6 nM and the “apparent Kd” value under setting [4] was 99.3 nM.
Take “AGGAGAAAUGUAGGAUAUGGGCGGGCAUAUGGGCAAAGCGCAUAUGCCCGCCCAGAAGGACAUGAGGAUCACCCAUGUUUCCCU”: the “apparent Kd” value runs as follows: under setting [1], 13.2 nM; under setting [2], 11.1 nM.
The like results for “GAGGUAUAAGGAUAUACAUAGAUACAGACACAUGUUCAAGUACAUGAGGAUCACCCAUGUAGAAGGUAUAUAUC” were, in that order, 33.6 nM and 30.6 nM.
Consider “GUCAUGUCAGGAUAUUUUGGUCAACUCAUCGGUCGACCCUAAGAGAAGGGACAUGAGGAUCACCCAUGUUCGCA”, for which the “apparent Kd” value runs as follows: under setting [1], 26.8 nM; under setting [2], 77.8 nM.
Turning to “CGGGCAUAUCGAGGAUAUAAGUCUAGGACAUGAGGAUCACCCAUGUAUGUCUUAGAAGGCGAUAUGCCCAGCCUGUUACAGGCA”, the “apparent Kd” value runs as follows: under setting [3], 30 nM; under setting [4], 6.01 nM.
For “GUUACAUGAGGAUCACCCAUGUAUGUGUGGGAGUAAGUGUCUUAGGAUAUCUAUGAUUUAAAUUAAGAGAAGGAAGAUUGUUGU”, the “apparent Kd” value under setting [3] worked out at 101 nM and the “apparent Kd” value under setting [4] worked out at 117 nM.
As to “GAGCGGGAAACAUGAGGAUCACCCAUGUAAUAAGUCCUCAAGUAGGAUAUGCACACGAGAAGUGUGCAGAAGGGCUACCCGGUC”, the “apparent Kd” value amounted to 20.9 nM under setting [1] and 28.8 nM under setting [2].
“UUUUCUCGUGAGAAGGACAUGAGGAUCACCCAUGUAGGAUAUCGUGGGAGACAGGAAUUGAAUCUUCGGAUUCAAUUCCAGUCU”: the “apparent Kd” value was 107 nM under setting [3] and 10.1 nM under setting [4].
In the case of “GGAUAGGACAGAGGAUAUACCGAUAGGAGAUACUAUCGACUAUUCCUCACAUGAGGAUCACCCAUGUAGAAGGCUGUCCUAUCG”, the “apparent Kd” value came to 16.9 nM under setting [1] and 58.1 nM under setting [2].
Turning to “AAAAAAAAAGUAGAGGAUAUCCGAGUGGUAACAUGAGGAUCACCCAUGUGAAGAAAGGAAGAUGAGGAGAAGGCUACAAAAAAAAA”, the “apparent Kd” value is, setting by setting: under setting [3], 47.5 nM; under setting [4], 21.9 nM.
For “AAGCUUGAUCCUCGUGUAUACAUGAGGAUCACCCAUGUGACGCAGGAUAUAGGCGUGUUAGUAGCCUAGAAGGGCGAGCAGCGA”, the “apparent Kd” value runs as follows: under setting [1], 128 nM; under setting [2], 73.5 nM.

Source of the values: the EternaBench riboswitch data.
